The list is not random: actives were taken first. Their share in the collection is about 2.9%.
SENP8 block-1: SENP8 (human) protease inhibition; Q96LD8; recombinant SENP8, Nedd8 substrate fluorescence; inhibition, % at 20 µM; hit rate 0.64% among 360,000; in the data active means inhibition mostly above about 40%, no sharp cut-off; inactive means mostly below about 27%
Target sequence (Q96LD8 whole entry, looked up): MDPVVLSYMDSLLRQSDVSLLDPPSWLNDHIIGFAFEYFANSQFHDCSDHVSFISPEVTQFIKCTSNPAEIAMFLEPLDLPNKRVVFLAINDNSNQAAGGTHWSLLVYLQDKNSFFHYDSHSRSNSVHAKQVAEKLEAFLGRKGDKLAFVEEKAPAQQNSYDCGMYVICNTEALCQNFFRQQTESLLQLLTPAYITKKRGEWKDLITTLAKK
Apaf-1 inh: human Apaf-1 inhibition; AID 489030; O14727; reconstituted apoptosome caspase-3 activity, DEVD-Rh110 fluorescence; inhibition, % at 20 µM; hit rate 0.71% among 330,000; active means inhibition of at least 40% at 20 µM;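 further: plate controls were DMSO wells for no effect and DEVD-CHO caspase inhibitor wells for full effect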
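Material: reconstituted apoptosome with Apaf-1, cytochrome c, caspase-9, procaspase-3, dATP. Technique: Rh110 fluorescence intensity. Buffer or medium: pH 7.5 Hepes buffer with CHAPS, BSA, DTT. Times: 30 min plus 50 min, RT.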
SENP8 block-2: inhibitors of human SENP8 protease | Q96LD8 | purified SENP8, Z-RLRGG-aminoluciferin cleavage, luminescence | inhibition, % at 10 µM | hit rate 1.2% among 330,000; in the data active means inhibition above about 50%
SENP6 block: inhibitors of human SENP6 protease. Q9GZR1. Recombinant SENP6 catalytic domain, aminoluciferin luminescence. inhibition, % at 10 µM. hit rate 1.8% among 330,000. AID 2599;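 active means inhibition above about 50% at the single tested dose, limit read from the data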;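 further: plate controls were DMSO wells with enzyme for no effect and DMSO wells lacking enzyme for full effect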
SENP7 block: blocks the human protease SENP7. Q9BQF6. recombinant SENP7, Z-RLRGG-aminoluciferin luminescence, 40 min. inhibition, % at 5 µM. hit rate 1.5% among 330,000. AID 434973;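 active means inhibition above about 50% at the single test dose, limit read from the data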;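 further: plate controls were DMSO with enzyme for no effect and no enzyme buffer wells for full effect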
SENP1 inh: inhibitors of human SENP1 SUMO protease catalytic domain | inhibition, % at 10 µM | Q9P0U3 | hit rate 0.21% among 360,000 | recombinant SENP1 catalytic domain, CyPet-SUMO1-YPet FRET cleavage | AID 624204;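 active means inhibition at least 30% at 10 µM, raw YFP signal under a set limit, fluorescence ratio 0.5 to 1.5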;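 further: 0% = enzyme with DMSO and 100% = no enzyme wells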
Target sequence (Q9P0U3 419-644 limits assumed): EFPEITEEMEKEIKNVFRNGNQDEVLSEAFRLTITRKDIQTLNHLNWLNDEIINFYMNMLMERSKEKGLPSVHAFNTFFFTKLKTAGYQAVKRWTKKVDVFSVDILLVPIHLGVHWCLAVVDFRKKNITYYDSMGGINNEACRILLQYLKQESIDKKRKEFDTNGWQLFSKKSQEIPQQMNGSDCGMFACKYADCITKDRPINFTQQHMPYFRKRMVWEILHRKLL
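Test system: human SENP1 catalytic domain; medium: Tris pH 8 buffer plus EDTA, NaCl, BME, BSA, NP40, catalase; incubation: 50 min reaction at room temperature; technique: FRET, CFP and YFP emission; controls: no-enzyme low control and enzyme-plus-DMSO high control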
SENP8 confirm: human SENP8 inhibition, confirmed. AID 488912. inhibition, % at 12.5 µM. Recombinant SENP8, Z-RLRGG-aminoluciferin luminescence, 60 min. hit rate 40% among 6,200. shares compounds with SENP7 block;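 active means mean inhibition across replicates above about 50%, limit read from the data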
SENP6 confirm: human SENP6 inhibition, confirmed; shares compounds with SENP7 block; recombinant SENP6, Z-RLRGG-aminoluciferin luminescence; inhibition, % at 12.5 µM; hit rate 58% among 6,200; AID 488915
SENP7 confirm: confirmation of human SENP7 protease inhibitors. shares compounds with SENP7 block. recombinant SENP7, Z-RLRGG-aminoluciferin luminescence, 40 min. inhibition, % at 12.5 µM. hit rate 69% among 6,200. AID 488917
Casp3 select: inhibits human caspase-3 in SENP selectivity test; shares compounds with SENP7 block; purified caspase-3, Z-DEVD-aminoluciferin luminescence, 60 min; inhibition, % at 12.5 µM; hit rate 60% among 6,200; AID 488918;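 active means mean inhibition above about 50%, limit read from the data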;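 further: plate controls were enzyme with DMSO for no effect and wells without caspase-3 for full effect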
Target sequence (P42574 28-227 limits assumed): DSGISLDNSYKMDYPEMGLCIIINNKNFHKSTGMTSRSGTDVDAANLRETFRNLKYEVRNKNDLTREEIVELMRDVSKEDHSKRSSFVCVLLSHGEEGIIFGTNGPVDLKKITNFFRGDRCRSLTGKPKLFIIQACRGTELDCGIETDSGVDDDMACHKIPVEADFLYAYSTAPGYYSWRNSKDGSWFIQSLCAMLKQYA
SENP luc ctr: counter-screen for SENP inhibitors: luminescence interference. shares compounds with SENP7 block. Pre-incubated SENP8/Z-RLRGG-aminoluciferin, luciferase luminescence interference. inhibition, % at 12.5 µM. hit rate 39% among 6,200. AID 488919;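 active means mean inhibition above about 50% when retested at one dose, limit read from the data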;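 further: plate controls were DMSO wells with completed reaction for no effect and substrate without enzyme for full effect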
* marks the source's active call; other numbers are inactive results; · = no result shown.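 How the source made its calls, unless noted: active means mean inhibition above about 50% in the one-dose retest (limit read from the data); inactive means the rest.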

SMILES	SENP8 block-1	Apaf-1 inh	SENP8 block-2	SENP6 block	SENP7 block	SENP1 inh	SENP8 confirm	SENP6 confirm	SENP7 confirm	Casp3 select	SENP luc ctr
CCOC(=O)C1CCCN(C(=O)c2ccc(S(=O)(=O)Nc3ccccc3OC)cc2)C1 (stereo unspecified)	5.9	-3.7	0.4	3.3	-1.1	-1.2	·	·	·	·	·
CN(C)CCNC(=O)C1(C)Cc2c(-c3cccc(C(F)(F)F)c3)ccnc2O1 (stereo unspecified)	24.9	·	·	·	·	2.0	·	·	·	·	·
Cc1ccc(-c2noc(COc3ccccc3C)n2)cc1	2.8	14.6	0.0	-31.8	27.5	0.2	·	·	·	·	·
O=C(O)c1ccc(-c2noc(-c3ccccc3C(F)(F)F)n2)cc1	17.7	3.1	66.8*	81.8*	3.6	0.1	5.4	29.2	42.7	38.4	45.8
c1ccc(COc2ccc(-c3csnn3)cc2)cc1	25.1	2.7	41.2	66.5*	73.0*	3.5	6.5	13.6	24.2	21.1	7.1
Cc1ccc(-c2noc(CSc3ccccc3)n2)cc1	16.0	14.4	37.2	75.7*	52.5*	-1.7	50.8*	60.5*	80.9*	42.6	44.8
CC(=O)c1ccc(NC(=O)c2noc3c2CCC3)cc1	7.0	-14.4	7.9	30.9	18.3	2.8	·	·	·	·	·
CCCN1Cc2cccc(C(=O)NCCc3ccccc3)c2C1=O	10.0	14.7	-5.2	-28.5	-3.1	1.6	·	·	·	·	·
O=C(NCc1ccco1)c1cc(-c2ccc3c(c2)OCO3)on1	-23.8	6.1	-5.6	-14.2	53.4*	1.7	-1.3	-5.7	22.5	18.9	-2.2
COc1ccc2nc(-c3ccc(F)cc3)sc2c1	-475.9	6.4	73.7*	97.1*	97.0*	-1.9	95.4*	96.8*	101.1*	94.6*	77.8*
Cc1ccc(C(=O)OCC(=O)c2cc(C)n(CC3CCCO3)c2C)cc1 (stereo unspecified)	14.2	7.7	10.4	-26.7	10.9	0.3	·	·	·	·	·
O=C1C(=O)N(C/C=C/c2ccccc2)c2ccccc21	17.4	14.8	0.7	13.1	4.1	3.6	·	·	·	·	·
CCC(=O)Nc1c(C#N)c2nc3ccccc3nc2n1C1CCCCC1	-368.4	-9.3	-2.1	14.5	-1.7	-89.9	·	·	·	·	·
O=C1c2ccccc2C(=O)C1c1ccncc1	40.6*	-1.3	64.0*	80.5*	57.8*	7.3	75.6*	71.1*	92.4*	91.0*	79.4*
COc1ccc(-c2csc(C(C)(O)c3ccc(F)c(F)c3)n2)cn1 (stereo unspecified)	11.7	·	·	·	·	2.4	·	·	·	·	·
COc1ccc(NC(=O)c2ccc(NC(=O)CN(C)CC(=O)Nc3c(C)cccc3C)cc2)cc1	18.6	-12.2	-0.9	-14.8	1.5	1.4	·	·	·	·	·
Cc1ccc(S(=O)(=O)N(C)c2ccc(C(=O)N(CC(C)C)C3CCS(=O)(=O)C3)cc2)cc1 (stereo unspecified)	0.4	24.5	-2.1	-19.3	1.9	-2.3	·	·	·	·	·
Cc1ccc(-c2nc3cc(C)ccc3o2)cc1	-34.0	14.0	89.1*	90.4*	90.4*	-0.4	58.1*	77.1*	93.8*	78.5*	32.7
O=C(N/N=C/c1ccc2c(c1)OCO2)c1cccs1	-148.1	9.8	83.7*	75.8*	88.6*	1.4	91.5*	92.6*	99.8*	94.5*	89.9*
COc1cccc(C(=O)OCC(=O)c2ccc(Br)s2)c1	4.2	13.4	24.6	54.3*	40.1	0.3	53.1*	49.2	78.4*	35.5	20.9
CN1c2ccsc2C(O)=C(C(=S)Nc2ccc(F)c(Cl)c2)S1(=O)=O	-102.3	10.6	17.2	61.3*	6.7	-25.3	18.7	12.9	10.1	12.6	29.9
Cc1ccc2c(c1)COc1c3ccc(C(=O)NCC4CC4)cc3nn1-2	-326.9	16.7	0.0	0.1	-1.5	-2.6	·	·	·	·	·
CC(C)c1ccc(S(=O)(=O)Nc2ccc3c(c2)OCO3)cc1	12.4	-1.5	12.5	6.8	5.5	0.4	·	·	·	·	·
COc1ccc(C)c2sc(=NC(=O)c3cccc(N4C(=O)CCC4=O)c3)n(C)c12	-393.7	-10.4	24.6	51.2*	77.8*	1.5	-4.2	-2.3	0.3	14.7	3.2
Cc1noc(C)c1NC(=O)N(C)C[C@H]1Oc2ccc(NC(=O)Nc3ccccc3)cc2C(=O)N([C@H](C)CO)C[C@@H]1C	6.7	-8.1	-8.1	9.9	1.3	0.6	·	·	·	·	·
SMILES	SENP8 block-1	Apaf-1 inh	SENP8 block-2	SENP6 block	SENP7 block	SENP1 inh	SENP8 confirm	SENP6 confirm	SENP7 confirm	Casp3 select	SENP luc ctr
Cc1cnc2c(c1)C(=O)c1ccccc1-2	18.4	3.9	-4.4	-14.4	1.7	-1.0	·	·	·	·	·
CCCNC(=O)CSc1nnc(-c2ccccc2Br)n1-c1cccc(C(F)(F)F)c1	10.3	5.4	-4.0	-3.4	54.2*	1.4	-1.9	-0.3	-4.5	0.2	0.4
COc1ccc(OCc2nc3ccccc3[nH]2)cc1	13.1	-9.0	72.4*	72.2*	28.7	0.7	39.4	76.4*	93.5*	90.1*	79.7*
COC(=O)C(CC(C)C)NC(=O)c1ccc([N+](=O)[O-])c(C)c1 (stereo unspecified)	28.8	-5.8	0.1	-2.9	11.2	-0.8	·	·	·	·	·
COc1ccc(/C=C/C(=O)Nc2ccccc2C(=O)O)cc1	-3.7	-22.6	93.2*	94.5*	95.9*	1.2	97.0*	97.0*	100.5*	96.2*	96.2*
CC(c1ccco1)N(C(=O)COc1ccc(Cl)cc1)c1ccccn1 (stereo unspecified)	-5.0	0.3	17.6	50.4*	2.0	-4.7	30.3	21.8	18.0	53.4*	51.1*
COc1ccc(-c2csc(-c3ccccc3)n2)c(OC)c1	-79.0	2.9	84.1*	93.0*	89.1*	-2.9	82.3*	91.3*	96.0*	73.9*	26.5
Cc1ccc(-c2cc(C(=O)N3CCCC3)no2)cc1	6.4	2.7	62.1*	67.8*	6.7	2.4	-18.3	24.4	86.1*	63.2*	2.7
CC(=O)/C(C=Nc1noc(C)c1Br)=C(\C)O	16.9	-27.8	-4.3	-10.3	-1.9	3.5	·	·	·	·	·
COCCCNC(=O)CN(c1cc(Cl)ccc1OC)S(=O)(=O)c1ccc(C)c([N+](=O)[O-])c1	16.7	15.4	-10.0	72.7*	-6.1	-0.6	5.9	3.4	-10.1	-5.1	-2.5
Fc1cc(Br)ccc1COc1ccc(-c2nnco2)cc1	6.1	0.8	19.7	49.5	28.6	0.5	·	·	·	·	·
Cc1ccc(C2CC(c3ccccc3)=NN2c2ccccc2)o1 (stereo unspecified)	-386.3	7.6	7.4	43.1	55.4*	-61.5	2.8	1.1	6.3	4.6	2.2
CCC[C@@H](CN1CCC[C@H]1CN1C(N)=NC[C@H]1C(C)C)N1C[C@@H]([C@H](C)CC)N(CCCC2CCCC2)C1=N	7.2	37.0	-7.2	7.5	14.0	2.2	·	·	·	·	·

Screening data: PubChem BioAssay, Sanford-Burnham Center for Chemical Genomics
